Results taken from ChEMBL document CHEMBL1156036, “A class of novel N-(3S-1,2,3,4-tetrahydroisoquinoline-3-carbonyl)-L-amino acid derivatives: their synthesis, anti-thrombotic activity evaluation, and 3D QSAR analysis” (Eur J Med Chem, 2009).
Square brackets hold non-standard residues; d marks the D form. Peptide text beside a SMILES is read from it. Tic = O=C(O)[C@@H]1Cc2ccccc2CN1

Tests used:
Assay type in all cases: functional
[1] = Antiplatelet aggregatory activity in pig […] assessed as inhibition of ADP-induced platelet aggregation; settings: Sus scrofa
Summary of the method: (§1)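 Pig blood spun 1000g 10 min for platelet-rich plasma, then 1500g 10 min for platelet-poor plasma; platelets adjusted to 2×10^8/ml with autologous PPP. Test agent in NS (final 100 to 0.001 μM) added to 0.5 ml plasma, then inducer in NS: PAF 0.1 μM, ADP 10 μM, AA 350 μM or thrombin 0.1 U/ml (final). Optical aggregometry, 37 °C, 5 min, six tubes.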

[2] = Antiplatelet aggregatory activity in pig […] assessed as inhibition of arachidonic acid-induced platelet aggregation; settings: Sus scrofa; summary of the method: as §1
[3] = Antiplatelet aggregatory activity in pig […] assessed as inhibition of platelet-activating factor-induced platelet aggregation; settings: Sus scrofa; summary of the method: as §1
[4] = Antiplatelet aggregatory activity in pig […] assessed as inhibition of thrombin-induced platelet aggregation; settings: Sus scrofa; summary of the method: as §1
[5] = tested on: Rattus norvegicus; assay: Antithrombotic activity in Wistar rat assessed as reduction of wet thrombus weight at 5 umol/kg, iv after 15 mins
Summary of the method: (§2)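 Male Wistar rats, 250-300 g, given agent dissolved in NS (kept on ice) intravenously; Aspirin 15 μmol/kg as reference, NS as vehicle. Pentobarbital sodium 80.0 mg/kg i.p. Arteriovenous shunt from right carotid artery to left jugular vein via polyethylene tube containing a thread; blood flowed 15 min; wet thrombus weighed, n = 12, mean ± SD.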

[6] = species on record: Rattus norvegicus; assay: Ratio of compound antithrombotic potency to aspirin antithrombotic potency in Wistar rat assessed as reduction of wet thrombus weight
[7] = tested on: Rattus norvegicus; assay: Antithrombotic activity in Wistar rat assessed as reduction of wet thrombus weight at 15 umol/kg, iv after 15 mins; summary of the method: as §2

**Q.** What does the source list for `C[C@H](NC(=O)[C@@H]1Cc2ccccc2CN1)C(=O)O` (H-[Tic]-Ala-OH)?
**A.** IC50 [1]: 350 nM; IC50 [2]: 104 nM; IC50 [3]: 352 nM; IC50 [4]: 485 nM; Activity [5]: 21.4 mg; Ratio [6]: >30

**Q.** What does the source list for `NC(=O)C[C@H](NC(=O)[C@@H]1Cc2ccccc2CN1)C(=O)O` (H-[Tic]-Asn-OH)?
**A.** IC50 [1]: 470 nM; IC50 [2]: 166 nM; IC50 [3]: 153 nM; IC50 [4]: 551 nM; Activity [5]: 20.24 mg; Ratio [6]: >30

**Q.** With `O=C(O)C[C@H](NC(=O)[C@@H]1Cc2ccccc2CN1)C(=O)O` (H-[Tic]-Asp-OH) as the compound, how does the IC50 [1] read?
**A.** 329 nM

**Q.** What about the IC50 [2] of the same compound?
**A.** 391 nM

**Q.** What about the IC50 [3] of the same compound?
**A.** 633 nM

**Q.** What about the IC50 [4] of the same compound?
**A.** 157 nM

**Q.** What about the Activity [5] of the same compound?
**A.** 21.67 mg

**Q.** What about the Ratio [6] of the same compound?
**A.** >30

**Q.** Which IC50 [1] does the source give for `O=C(O)[C@H](CS)NC(=O)[C@@H]1Cc2ccccc2CN1` (H-[Tic]-Cys-OH) here?
**A.** 231 nM

**Q.** What about the IC50 [2] of the same compound?
**A.** 460 nM

**Q.** What about the IC50 [3] of the same compound?
**A.** 780 nM

**Q.** And the IC50 [4]?
**A.** 386 nM

**Q.** What about the Activity [5] of the same compound?
**A.** 20.91 mg

**Q.** And the Ratio [6]?
**A.** >30

**Q.** With `NC(=O)CC[C@H](NC(=O)[C@@H]1Cc2ccccc2CN1)C(=O)O` (H-[Tic]-Gln-OH) as the compound, how does the IC50 [1] read?
**A.** 235 nM

**Q.** What about the IC50 [2] of the same compound?
**A.** 494 nM

**Q.** What about the IC50 [3] of the same compound?
**A.** 138 nM

**Q.** What about the IC50 [4] of the same compound?
**A.** 935 nM

**Q.** What about the Activity [5] of the same compound?
**A.** 22.08 mg

**Q.** And the Ratio [6]?
**A.** >30

**Q.** What does the source list for `O=C(O)CC[C@H](NC(=O)[C@@H]1Cc2ccccc2CN1)C(=O)O` (H-[Tic]-Glu-OH)?
**A.** IC50 [1]: 482 nM; IC50 [2]: 356 nM; IC50 [3]: 176 nM; IC50 [4]: 545 nM; Activity [5]: 19.69 mg; Ratio [6]: >30

**Q.** Which IC50 [1] does the source give for `O=C(O)CNC(=O)[C@@H]1Cc2ccccc2CN1` (H-[Tic]-Gly-OH) here?
**A.** 496 nM

**Q.** What about the IC50 [2] of the same compound?
**A.** 108 nM

**Q.** And the IC50 [3]?
**A.** 791 nM

**Q.** What about the IC50 [4] of the same compound?
**A.** 306 nM

**Q.** What about the Activity [5] of the same compound?
**A.** 20.24 mg

**Q.** And the Ratio [6]?
**A.** >30

**Q.** For `O=C(O)[C@H](Cc1c[nH]cn1)NC(=O)[C@@H]1Cc2ccccc2CN1` (H-[Tic]-His-OH), which IC50 [1] is on record?
**A.** 661 nM

**Q.** What about the IC50 [2] of the same compound?
**A.** 491 nM

**Q.** What about the IC50 [3] of the same compound?
**A.** 724 nM

**Q.** And the IC50 [4]?
**A.** 370 nM

**Q.** And the Activity [5]?
**A.** 20.86 mg

**Q.** What about the Ratio [6] of the same compound?
**A.** >30

**Q.** For `CC[C@H](C)[C@H](NC(=O)[C@@H]1Cc2ccccc2CN1)C(=O)O` (H-[Tic]-Ile-OH), which IC50 [1] is on record?
**A.** 540 nM

**Q.** And the IC50 [2]?
**A.** 443 nM

**Q.** And the IC50 [3]?
**A.** 938 nM

**Q.** What about the IC50 [4] of the same compound?
**A.** 657 nM

**Q.** And the Activity [5]?
**A.** 20.03 mg

**Q.** What about the Ratio [6] of the same compound?
**A.** >30

**Q.** For `CC(C)C[C@H](NC(=O)[C@@H]1Cc2ccccc2CN1)C(=O)O` (H-[Tic]-Leu-OH), which IC50 [1] is on record?
**A.** 478 nM

**Q.** And the IC50 [2]?
**A.** 290 nM

**Q.** And the IC50 [3]?
**A.** 1610 nM

**Q.** And the IC50 [4]?
**A.** 454 nM

**Q.** And the Activity [5]?
**A.** 20.23 mg

**Q.** What about the Ratio [6] of the same compound?
**A.** >30

**Q.** Which IC50 [1] does the source give for `NCCCC[C@H](NC(=O)[C@@H]1Cc2ccccc2CN1)C(=O)O` (H-[Tic]-Lys-OH) here?
**A.** 194 nM

**Q.** What about the IC50 [2] of the same compound?
**A.** 277 nM

**Q.** What about the IC50 [3] of the same compound?
**A.** 1040 nM

**Q.** And the IC50 [4]?
**A.** 733 nM

**Q.** What about the Activity [5] of the same compound?
**A.** 21.28 mg

**Q.** What about the Ratio [6] of the same compound?
**A.** >30

**Q.** For `CSCC[C@H](NC(=O)[C@@H]1Cc2ccccc2CN1)C(=O)O` (H-[Tic]-Met-OH), which IC50 [1] is on record?
**A.** 229 nM

**Q.** And the IC50 [2]?
**A.** 191 nM

**Q.** And the IC50 [3]?
**A.** 376 nM

**Q.** And the IC50 [4]?
**A.** 312 nM

**Q.** What about the Activity [5] of the same compound?
**A.** 21.74 mg

**Q.** What about the Ratio [6] of the same compound?
**A.** >30

**Q.** Which IC50 [1] does the source give for `O=C(O)[C@H](Cc1ccccc1)NC(=O)[C@@H]1Cc2ccccc2CN1` (H-[Tic]-Phe-OH) here?
**A.** 188 nM

**Q.** What about the IC50 [2] of the same compound?
**A.** 553 nM

**Q.** And the IC50 [3]?
**A.** 218 nM

**Q.** And the IC50 [4]?
**A.** 336 nM

**Q.** What about the Activity [5] of the same compound?
**A.** 19.11 mg

**Q.** And the Ratio [6]?
**A.** >30

**Q.** For `O=C(O)[C@@H]1CCCN1C(=O)[C@@H]1Cc2ccccc2CN1` (H-[Tic]-Pro-OH), which IC50 [1] is on record?
**A.** 364 nM

**Q.** And the IC50 [2]?
**A.** 103 nM

**Q.** And the IC50 [3]?
**A.** 1400 nM

**Q.** And the IC50 [4]?
**A.** 185 nM

**Q.** What about the Activity [5] of the same compound?
**A.** 20.25 mg

**Q.** And the Ratio [6]?
**A.** >30

**Q.** With `O=C(O)[C@H](CO)NC(=O)[C@@H]1Cc2ccccc2CN1` (H-[Tic]-Ser-OH) as the compound, how does the IC50 [1] read?
**A.** 388 nM

**Q.** What about the IC50 [2] of the same compound?
**A.** 416 nM

**Q.** And the IC50 [3]?
**A.** 942 nM

**Q.** What about the IC50 [4] of the same compound?
**A.** 841 nM

**Q.** What about the Activity [5] of the same compound?
**A.** 23.58 mg

**Q.** What about the Ratio [6] of the same compound?
**A.** >30

**Q.** With `C[C@@H](O)[C@H](NC(=O)[C@@H]1Cc2ccccc2CN1)C(=O)O` (H-[Tic]-Thr-OH) as the compound, how does the IC50 [1] read?
**A.** 164 nM

**Q.** And the IC50 [2]?
**A.** 418 nM

**Q.** What about the IC50 [3] of the same compound?
**A.** 588 nM

**Q.** And the IC50 [4]?
**A.** 763 nM

**Q.** And the Activity [5]?
**A.** 21.25 mg

**Q.** What about the Ratio [6] of the same compound?
**A.** >30

**Q.** Which IC50 [1] does the source give for `O=C(O)[C@H](Cc1c[nH]c2ccccc12)NC(=O)[C@@H]1Cc2ccccc2CN1` (H-[Tic]-Trp-OH) here?
**A.** 120 nM

**Q.** And the IC50 [2]?
**A.** 374 nM

**Q.** What about the IC50 [3] of the same compound?
**A.** 668 nM

**Q.** And the IC50 [4]?
**A.** 234 nM

**Q.** And the Activity [5]?
**A.** 21.3 mg

**Q.** And the Ratio [6]?
**A.** >30

**Q.** Which IC50 [1] does the source give for `O=C(O)[C@H](Cc1ccc(O)cc1)NC(=O)[C@@H]1Cc2ccccc2CN1` (H-[Tic]-Tyr-OH) here?
**A.** 481 nM

**Q.** What about the IC50 [2] of the same compound?
**A.** 390 nM

**Q.** What about the IC50 [3] of the same compound?
**A.** 1150 nM

**Q.** What about the IC50 [4] of the same compound?
**A.** 970 nM

**Q.** And the Activity [5]?
**A.** 19.31 mg

**Q.** What about the Ratio [6] of the same compound?
**A.** >30

**Q.** Which results are given for `CC(C)[C@H](NC(=O)[C@@H]1Cc2ccccc2CN1)C(=O)O` (H-[Tic]-Val-OH)?
**A.** IC50 [1]: 382 nM; IC50 [2]: 388 nM; IC50 [3]: 943 nM; IC50 [4]: 199 nM; Activity [5]: 19.2 mg; Ratio [6]: >30

**Q.** For `CC(=O)Oc1ccccc1C(=O)O` [ASPIRIN], which Activity [7] is on record?
**A.** 27.6 mg
